Assay results published in PubChem BioAssay AID624204 (Sanford-Burnham Center for Chemical Genomics, 2012).
In all, about 360,000 compounds went through this assay and about 770 (0.21%) were called active. This is one part of a sample in which actives are shown more often than they occur. A number with no mark means an inactive call.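 The calls were made as follows: active = inhibition at least 30% at 10 µM, raw YFP signal under a set limit, fluorescence ratio 0.5 to 1.5; inactive = the rest.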

target: Sentrin-specific protease 1 (Homo sapiens) (UniProt Q9P0U3); test: blockers of SENP1 SUMO protease activity – biochemical, FRET, uHTS, primary screen (AID 624204); settings: recombinant SENP1 catalytic domain, CyPet-SUMO1-YPet FRET cleavage; at 10 µM; hits give high values;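 also: 0% = enzyme with DMSO and 100% = no enzyme wells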
Sequence (Q9P0U3 419-644 limits assumed): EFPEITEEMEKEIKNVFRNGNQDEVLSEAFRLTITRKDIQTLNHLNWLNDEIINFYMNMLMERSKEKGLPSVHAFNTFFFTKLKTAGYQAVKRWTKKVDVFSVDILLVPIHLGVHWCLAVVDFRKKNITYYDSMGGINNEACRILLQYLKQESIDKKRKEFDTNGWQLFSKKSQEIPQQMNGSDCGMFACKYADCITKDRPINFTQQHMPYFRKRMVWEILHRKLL
Outline: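 Assay system – human recombinant His6-tagged SENP1 catalytic domain enzyme · Input – SENP1 enzyme, 20 pM final · Buffer or medium – Tris pH 8 buffer plus EDTA, NaCl, BME, BSA, NP40, catalase · Schedule – 50 min reaction at room temperature · Technique – FRET read of cyan and yellow fluorescence · Control set – no-enzyme wells low, DMSO-plus-enzyme wells high control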

| Compound | inhibition |
| --- | --- |
| CCOC(=O)C1CCN(c2ncnc3c2c(-c2ccccc2)cn3-c2ccc(C)cc2)CC1 | 47.1% (active) |
| CCN(CC(=O)Nc1cc(Cl)ccc1C)C(=O)CSCc1ccc(C)cc1 | 1.09% |
| COCC(C)NC(=O)c1ccc(-n2nc(C(F)(F)F)cc2-c2cccs2)cc1 (stereo unspecified) | -1.75% |
| Cc1ccc(CN2CCN(Cc3cccc(C)n3)CC2CCO)cc1 (stereo unspecified) | -3.82% |
| COc1ccc(C=C2CCC3C(CCCC34OCCO4)C2=O)cc1 (stereo unspecified) | 0.924% |
| CNCC[C@H](Oc1ccc(C(F)(F)F)cc1)c1ccccc1 | -0.124% |
| CCn1nnnc1SCC(=O)c1ccc(C)cc1C | 1.48% |
| C[C@H](C(=O)CC(=O)OC(C)(C)C)[C@H](O)c1ccc(C(F)(F)F)cc1 | 0.388% |
| CC1(C(=O)NCc2ccccc2)CSCC(=O)N1CCCn1ccnc1 (stereo unspecified) | 0.15% |
| O=S1(=O)CCN(C2CCCCCCCCCCC2)CC1 | 1.39% |
| CN1CCN(/N=C/c2ccc(C#N)cc2)CC1 | 1.45% |
| Cn1c(N)cc(=O)n(C)c1=S | -0.927% |
| NC(=O)C1(Nc2ccc([N+](=O)[O-])cc2)CCCC1 | -1.76% |
| Nn1c(SCc2ccccc2)nnc1C1CCCCC1 | 3.72% |
| COc1ccc(-n2nc(C(=O)NCC(=O)N3CCCCCC3)c3ccccc3c2=O)cc1Cl | -0.802% |
| O=C(c1ccc(-n2cnnn2)cc1)N1CCN(C(c2ccccc2)c2ccccc2)CC1 | 0.954% |
| O=C(NC(=S)Nc1cccc2c(O)cccc12)c1cccc(Br)c1 | -10.5% |
| Cc1ccc2c(c1)nnc1nnc(SCC(=O)O)n12 | 73% (active) |
| Cc1cccc(Nc2nnc(SCC(=O)c3c(N)n(C4CC4)c(=O)[nH]c3=O)s2)c1C | 1.61% |

| Compound | inhibition |
| --- | --- |
| COC1C(CO)OC(n2cnc3c(=S)nc(N)[nH]c32)C1O (stereo unspecified) | 0.119% |
| CCCC1OC23CCCCC2C(C#N)(C#N)C1(C#N)C(=N)O3 (stereo unspecified) | -28.3% |
| CC(C)NC(=O)C1(C)CCCCCN1C(=O)c1ccc(-c2ccccc2)cc1 (stereo unspecified) | 0.518% |
| COC(CNC(=O)Cn1ncc2ccsc2c1=O)OC | 2.87% |
| NS(=O)(=O)c1ccc(NC(=O)COC(=O)c2c3c(nc4ccccc24)/C(=C\c2ccc4c(c2)OCO4)CCC3)cc1 | -24.4% |
| CCOc1ccc(NS(=O)(=O)c2ccc(C(=O)NCC(c3ccccc3OC)N3CCCC3)cc2)cc1 (stereo unspecified) | -1.55% |
| COc1ccc(N2C(=O)C3C(C2=O)C(C(=O)c2ccccc2)N2CCCC32)cc1 (stereo unspecified) | 40% (active) |
| CNC(=O)C[C@H]1C(=O)N(c2ccc(OC)cc2)C[C@@H]1Cc1ccccc1 | 3.98% |
| COC(=O)c1ccc(CNC(=O)C2CCC(=O)N(Cc3ccccn3)C2)cc1 (stereo unspecified) | 0.319% |
| CCCC(=O)N1CCC(CCC(=O)NC2CC2)CC1 | 2.3% |
| CCOC(=O)c1cc2c(=O)n3ccccc3nc2n(CC(C)C)c1=NC(=O)c1c(-c2c(F)cccc2Cl)noc1C | -28.9% |
| Cc1cc2c(cc1C)NC1(C[C@H]3CCC(=O)N4CC[C@@H](C1)[C@@H]34)C(=NC(C)(C)CC(C)(C)C)N2 (stereo partly specified) | 2.4% |
| Cc1ccc(Nc2nc(N)nc(CSc3nnc(C)s3)n2)cc1 | 3.47% |
| CC(=O)N1CCOc2ccc(S(=O)(=O)N3CCN(c4cccc(C(F)(F)F)c4)CC3)cc21 | 2.33% |
| CCC1OC(c2ccc([N+](=O)[O-])cc2)=Nc2ccccc21 (stereo unspecified) | -7.92% |
| Cc1cccc(NC(=O)N(Cc2cc3cc(C)cc(C)c3[nH]c2=O)CC2COCCO2)c1 (stereo unspecified) | 1.21% |
| Cc1ccc(-c2c(N)nc3ncccn23)cc1 | -17.5% |
| Cc1cc(C)cc(C(=O)OCC(=O)NCCNC(=O)COC(=O)c2cc(C)cc(C)c2)c1 | 0.612% |
| COc1ccc(CC2c3cc(OC)c(OC)cc3CC[N+]2(C)CCC(=O)OCCCCCOC(=O)CC[N+]2(C)CCc3cc(OC)c(OC)cc3C2Cc2ccc(OC)c(OC)c2)cc1OC (stereo unspecified) | -1.31% |

| Compound | inhibition |
| --- | --- |
| CC(=O)NC1(c2cccc(F)c2)CCN(CC(=O)NC(C)C)CC1 | -0.563% |
| CCc1ccc2ncc(C(=O)c3ccccc3)c(N3CCOCC3)c2c1 | -0.316% |
| O=C(O)c1cc(S(=O)(=O)N2CCCCCC2)c(Cl)cc1Cl | -0.414% |
| Cc1ccc(Nc2ccccc2N)cc1 | 54.5% (active) |
| N#Cc1ccc(C(C(=O)NCc2ccccc2)n2c(=O)c(-c3ccco3)nc3ccccc32)cc1 (stereo unspecified) | -62.9% |
| Cc1ccc(Cn2nnc3c(=O)[nH]c(C4CCN(S(=O)(=O)/C=C/c5ccccc5)CC4)nc32)cc1 | -2.14% |
| O=C(NC(=O)c1ccccc1)Nc1ccccc1O | 31.8% (active) |
| O=C(CCN1C(=O)c2ccccc2C1=O)NNC(=O)c1ccc(Cl)cc1Cl | 1.7% |
| CCOC(=O)CCC(=O)OCC(=O)NC(C)C1CC2CCC1C2 (stereo unspecified) | 2.09% |
| O=C1/C(=C/c2coc3ccc(O)cc3c2=O)SC(=S)N1c1ccccc1 | 46.8% (active) |
| O=C1C=C(c2cccc(Cl)c2)C[C@@H](c2ccc(F)cc2)C1 | 1.33% |
| COc1ccc(/C=C(\NC(=O)c2ccc(OCC(C)C)cc2)C(=O)OCc2ccco2)cc1 | -2.88% |
| O=C1C=C(c2cccc(Cl)c2O)C[C@@H](c2ccc(F)cc2)C1 | 54.2% (active) |
| COc1ccc(N2CCN(C(=O)c3ccc(N4CCCCS4(=O)=O)cc3)CC2)cc1 | -2.08% |
| CCOc1ccc(N(CC(=O)Nc2cccc(OC)c2)S(C)(=O)=O)cc1 | -0.216% |
| Cc1nc2nc(C)c(CCC(=O)N3CCN(c4ccccc4)CC3)c(C)n2n1 | 0.72% |
| FC(F)(F)c1ccc(-n2cn[nH]c2=S)cc1 | -0.325% |
| Cc1cc(=O)cc(C)n1-c1ccc(Cl)c(Cl)c1 | 2.24% |
